IC50 data for 28 compounds are collected here from ChEMBL document CHEMBL1141199, “N-benzylisatin sulfonamide analogues as potent caspase-3 inhibitors: synthesis, in vitro activity, and molecular modeling studies” (J Med Chem, 2005).

The target in one test is Caspase-8 (Homo sapiens, UniProt Q14790). The test is described as follows: Inhibitory activity against caspase 8 using Ac-IETD-AMC substrate. The essentials:
(§1)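 Substrates at 10 µM: Ac-DEVD-AMC (caspase-3), Ac-VEID-AMC (caspase-6), Ac-IETD-AMC (caspase-8). Serially diluted inhibitors were preincubated 30 min on ice, then run 1–2 h at 37 °C in 5% final DMSO. AMC fluorescence ex 355/em 460 nm. Duplicates; IC50 averaged over three experiments.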

The next test concerns the target T1, Caspase-3 (Homo sapiens, UniProt P42574).
T1 sequence (P42574 whole entry): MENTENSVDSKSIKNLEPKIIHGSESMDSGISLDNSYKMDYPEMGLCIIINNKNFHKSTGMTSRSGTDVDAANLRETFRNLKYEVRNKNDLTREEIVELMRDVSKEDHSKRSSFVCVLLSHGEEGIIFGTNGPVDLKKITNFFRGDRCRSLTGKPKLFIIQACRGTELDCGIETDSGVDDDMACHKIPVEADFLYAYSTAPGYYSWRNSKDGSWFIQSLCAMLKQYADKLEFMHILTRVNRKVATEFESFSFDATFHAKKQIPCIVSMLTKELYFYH
The test is described as follows: Inhibitory activity against caspase 3 using Ac-DEVD-AMC substrate. The essentials:
as §1

In the next test the target is T2, Caspase-7 (Homo sapiens, UniProt P55210).
T2 sequence (P55210 whole entry): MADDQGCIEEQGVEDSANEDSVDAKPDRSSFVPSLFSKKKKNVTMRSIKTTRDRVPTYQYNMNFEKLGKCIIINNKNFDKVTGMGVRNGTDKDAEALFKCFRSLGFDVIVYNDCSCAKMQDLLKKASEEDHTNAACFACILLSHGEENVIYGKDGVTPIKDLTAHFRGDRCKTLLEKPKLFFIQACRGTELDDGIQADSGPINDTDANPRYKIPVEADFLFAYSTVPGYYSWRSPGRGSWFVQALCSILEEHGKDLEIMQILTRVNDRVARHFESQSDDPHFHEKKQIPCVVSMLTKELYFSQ
In words: Inhibitory activity against caspase 7 using Ac-DEVD-AMC substrate. The essentials: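 Substrate solution held a further 10 mM 2-mercaptoethanol for full activation. Enzyme was used at a linear-range level. DMSO inhibitor dilutions (5% final) were preincubated 30 min on ice, then run 1–2 h at 37 °C. AMC read at 355/460 nm. Duplicates; IC50 is the mean of three runs.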

The target of another test is T3, Caspase-6 (Homo sapiens, UniProt P55212).
T3 sequence (P55212 whole entry): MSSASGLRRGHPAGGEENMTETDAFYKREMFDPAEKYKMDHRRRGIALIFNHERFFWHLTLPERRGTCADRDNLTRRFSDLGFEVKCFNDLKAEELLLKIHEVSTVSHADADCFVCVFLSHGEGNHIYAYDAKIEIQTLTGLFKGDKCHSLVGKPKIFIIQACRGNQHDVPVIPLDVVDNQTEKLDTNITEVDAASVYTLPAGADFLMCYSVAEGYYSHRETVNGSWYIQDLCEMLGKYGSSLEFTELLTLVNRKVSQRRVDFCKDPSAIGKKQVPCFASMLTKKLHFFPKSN
The test is described as follows: Inhibitory activity against caspase 6 using Ac-VEID-AMC substrate. In outline: as §1

The target in the next test is T4, Caspase-1 (Homo sapiens, UniProt P29466).
T4 sequence (P29466 whole entry): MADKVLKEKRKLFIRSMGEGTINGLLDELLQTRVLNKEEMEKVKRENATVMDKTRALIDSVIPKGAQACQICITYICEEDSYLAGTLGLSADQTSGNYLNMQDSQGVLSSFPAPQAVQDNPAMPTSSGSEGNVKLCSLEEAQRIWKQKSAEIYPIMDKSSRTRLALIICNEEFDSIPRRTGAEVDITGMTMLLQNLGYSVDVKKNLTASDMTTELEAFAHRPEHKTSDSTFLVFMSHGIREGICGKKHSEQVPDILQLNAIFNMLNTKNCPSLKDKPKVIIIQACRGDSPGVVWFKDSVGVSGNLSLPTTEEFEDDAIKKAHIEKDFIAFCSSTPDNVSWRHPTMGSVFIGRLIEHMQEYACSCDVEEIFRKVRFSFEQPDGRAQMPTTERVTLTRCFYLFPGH
The test is described as follows: Inhibitory activity against caspase 1 using Ac-YVAD-AMC substrate. The essentials:
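Substrate solution carried an extra 10 mM 2-mercaptoethanol. Inhibitors in DMSO were preincubated 30 min on ice, then run 1–2 h at 37 °C. AMC was read at ex 355/em 460 nm. Duplicates; IC50 is the mean of three experiments.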

SMILES strings stand for the structures. Bounds are passed on as bounds.

Chain of Caspase-8 (Q14790 217-374 limits assumed): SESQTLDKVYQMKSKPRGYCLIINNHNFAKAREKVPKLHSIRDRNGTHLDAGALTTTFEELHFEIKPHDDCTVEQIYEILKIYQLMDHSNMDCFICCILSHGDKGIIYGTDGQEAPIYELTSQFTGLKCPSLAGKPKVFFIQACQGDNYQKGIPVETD
Chain of Caspase-8 (Q14790 385-479 limits assumed): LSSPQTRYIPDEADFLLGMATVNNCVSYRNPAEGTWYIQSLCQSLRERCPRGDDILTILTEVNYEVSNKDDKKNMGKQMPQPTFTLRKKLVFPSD

In general, IC50 refers to the concentration needed to halve the response being measured. High values mean a need for much substance, low ones inhibition by little substance. For `O=C1Nc2ccc(S(=O)(=O)N3CCC[C@H]3COc3cccnc3)cc2C1=O`, the 50% inhibitory concentration (IC50) on Caspase-8 was over 50 µM; against Caspase-3, 0.0583 µM; against Caspase-7, 0.215 µM; against Caspase-6, over 5 µM; against Caspase-1 it was over 5 µM.
With `CSc1ccc(CN2C(=O)C(=O)c3cc(S(=O)(=O)N4CCC[C@H]4COc4cccnc4)ccc32)cc1`, the IC50 was over 50 µM against Caspase-8; 0.0044 µM at Caspase-3; 0.0233 µM against Caspase-7; over 5 µM at Caspase-6; over 50 µM on Caspase-1.
Turning to `O=C1Nc2ccc(S(=O)(=O)N3CCC[C@H]3COc3ccccc3)cc2C1=O`, the IC50 is over 50 µM at Caspase-8, over 5 µM against Caspase-6 and over 10 µM against Caspase-1.
Consider `COc1ccc(CN2C(=O)C(=O)c3cc(S(=O)(=O)N4CCC[C@H]4COc4ccccc4)ccc32)cc1`, for which the IC50 against Caspase-8 is over 50 µM; against Caspase-3 it was 0.0145 µM; on Caspase-7, 0.0218 µM; against Caspase-6, over 5 µM; on Caspase-1 it was over 10 µM.
For `O=C1C(=O)N(Cc2ccccc2)c2ccc(S(=O)(=O)N3CCC[C@H]3COc3cccnc3)cc21`, in that order: over 50 µM, 0.0052 µM, 0.0141 µM, over 5 µM and over 10 µM.
For `O=C1C(=O)N(Cc2ccc(F)nc2)c2ccc(S(=O)(=O)N3CC[C@H]3COc3ccccc3)cc21`, the results for the half-inhibitory concentration (IC50) on Caspase-8, on Caspase-6 and at Caspase-1 were over 50 µM, over 5 µM and over 50 µM, respectively.
On to `O=C1Nc2ccc(S(=O)(=O)N3CCC[C@H]3COc3ccncc3)cc2C1=O`, for which the IC50 against Caspase-8 was over 50 µM; at Caspase-3 it was 0.0204 µM; at Caspase-7 it was 0.142 µM; against Caspase-6, over 5 µM; on Caspase-1, over 5 µM.
Turning to `O=C1C(=O)N(Cc2cccc(F)n2)c2ccc(S(=O)(=O)N3CC[C@H]3COc3ccccc3)cc21`, the IC50 is over 50 µM against Caspase-8, over 5 µM on Caspase-6 and over 10 µM against Caspase-1.
With `O=C1C(=O)N(Cc2ccc(F)cc2)c2ccc(S(=O)(=O)N3CCC[C@H]3COc3cccnc3)cc21`, the IC50 against Caspase-8 was over 50 µM; on Caspase-3 it was 0.0084 µM; against Caspase-7, 0.0151 µM; against Caspase-6, over 5 µM; at Caspase-1, over 10 µM.
Taken in the same sequence, the figures for `CC(=O)Oc1ccc(CN2C(=O)C(=O)c3cc(S(=O)(=O)N4CCC[C@H]4COc4ccccc4)ccc32)cc1` were over 50 µM, 0.012 µM, 0.0348 µM, over 5 µM and over 50 µM.
Taken in the same sequence, the figures for `CN1C(=O)C(=O)c2cc(S(=O)(=O)N3CCC[C@H]3COc3ccccc3)ccc21` were over 50 µM, 0.119 µM, 0.31 µM, over 5 µM and over 20 µM.
Taken in the same sequence, the figures for `O=C1C(=O)N(Cc2ccc(F)cc2)c2ccc(S(=O)(=O)N3CCC[C@H]3COc3ccccc3)cc21` were over 50 µM, 0.0121 µM, 0.023 µM, over 5 µM and over 50 µM.
In the case of `O=C1C(=O)N(Cc2ccc(F)cc2)c2ccc(S(=O)(=O)N3CC[C@H]3COc3ccccc3)cc21`, the figures for the IC50 against Caspase-8, at Caspase-6 and against Caspase-1 were over 50 µM, over 5 µM and over 10 µM, respectively.
Taken in the same sequence, the figures for `O=C1C(=O)N(Cc2ccc(O)cc2)c2ccc(S(=O)(=O)N3CCC[C@H]3COc3ccccc3)cc21` were over 50 µM, over 5 µM and over 5 µM.
Regarding `O=C1C(=O)N(Cc2cccc(F)n2)c2ccc(S(=O)(=O)N3CCC[C@H]3COc3ccccc3)cc21`, the IC50 is over 50 µM against Caspase-8, over 5 µM on Caspase-6 and over 50 µM at Caspase-1.
`O=C1C(=O)N(Cc2ccccc2F)c2ccc(S(=O)(=O)N3CC[C@H]3COc3ccccc3)cc21`: the IC50 against Caspase-8 is over 50 µM; at Caspase-6, over 5 µM; against Caspase-1, over 10 µM.
Taken in the same sequence, the figures for `O=C1C(=O)N(Cc2ccccc2)c2ccc(S(=O)(=O)N3CC[C@H]3COc3ccccc3)cc21` were over 50 µM, over 5 µM and over 10 µM.
On to `CN1C(=O)C(=O)c2cc(S(=O)(=O)N3CCC[C@H]3COc3cccnc3)ccc21`, for which the IC50 against Caspase-8 is over 50 µM; on Caspase-3 it was 0.0233 µM; on Caspase-7, 0.0949 µM; at Caspase-6, over 5 µM; against Caspase-1 it was over 10 µM.
Regarding `O=C1C(=O)N(Cc2ccnc(F)c2)c2ccc(S(=O)(=O)N3CC[C@H]3COc3ccccc3)cc21`, the values for the IC50 at Caspase-8, on Caspase-6 and on Caspase-1 were over 50 µM, over 5 µM and over 50 µM, respectively.
For the compound `CN1C(=O)C(=O)c2cc(S(=O)(=O)N3CC[C@H]3COc3ccccc3)ccc21`, the values for the IC50 against Caspase-8, against Caspase-6 and against Caspase-1 were over 50 µM, over 5 µM and over 10 µM, respectively.
For `COc1ccc(CN2C(=O)C(=O)c3cc(S(=O)(=O)N4CC[C@H]4COc4ccccc4)ccc32)cc1`, in that order: over 50 µM, over 5 µM and over 50 µM.
Consider `O=C1C(=O)N(Cc2ccnc(F)c2)c2ccc(S(=O)(=O)N3CCC[C@H]3COc3ccccc3)cc21`, for which the IC50 at Caspase-8 was over 50 µM; against Caspase-6, over 5 µM; on Caspase-1, over 50 µM.
Take `COc1ccc(CN2C(=O)C(=O)c3cc(S(=O)(=O)N4CCC[C@H]4COc4cccnc4)ccc32)cc1`: the half-maximal inhibitory concentration (IC50) is over 50 µM against Caspase-8; 0.0039 µM against Caspase-3; 0.0151 µM at Caspase-7; over 5 µM on Caspase-6; over 10 µM against Caspase-1.
`O=C1Nc2ccc(S(=O)(=O)N3CC[C@H]3COc3ccccc3)cc2C1=O`: the results for the IC50 against Caspase-8, against Caspase-6 and against Caspase-1 were over 50 µM, over 5 µM and over 10 µM, respectively.
For `O=C1C(=O)N(Cc2ccc(F)nc2)c2ccc(S(=O)(=O)N3CCC[C@H]3COc3ccccc3)cc21`, in that order: over 50 µM, over 5 µM and over 50 µM.
On to `O=C1C(=O)N(Cc2ccccc2)c2ccc(S(=O)(=O)N3CCC[C@H]3COc3ccccc3)cc21`, for which the IC50 was over 50 µM on Caspase-8, over 5 µM against Caspase-6 and over 10 µM against Caspase-1.
On to `CSc1ccc(CN2C(=O)C(=O)c3cc(S(=O)(=O)N4CCC[C@H]4COc4ccccc4)ccc32)cc1`, for which the IC50 on Caspase-8 was over 50 µM; against Caspase-3, 0.0124 µM; on Caspase-7 it was 0.041 µM; on Caspase-6, over 5 µM; at Caspase-1 it was over 50 µM.
`CSc1ccc(CN2C(=O)C(=O)c3cc(S(=O)(=O)N4CC[C@H]4COc4ccccc4)ccc32)cc1`: the IC50 on Caspase-8 is over 50 µM; on Caspase-6 it was over 5 µM; against Caspase-1, over 50 µM.
